The source of these data is ChEMBL document CHEMBL4414620, “Structurally Modified Cyclopenta[b]benzofuran Analogues Isolated from Aglaia perviridis” (J Nat Prod, 2019).

The IC50 is the point on the concentration scale where inhibition reaches its midpoint. Higher therefore signals lower potency.

One test concerns HT-29. The test can be described thus: Antiproliferative activity against human HT-29 cells incubated for 72 hrs by SRB assay. Type of test: functional, cell-based. The note with it: HT-29, 72 h. Summed up:
(§1)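 Purified isolates were screened for cytotoxicity against HT-29 and PC-3 human cancer cells, with paclitaxel as the positive control for both lines.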
Background: Sulforhodamine B stains cellular protein and so reports cell mass.

The subject of the next test is PC-3. The test can be described thus: Antiproliferative activity against human PC3 cells incubated for 72 hrs by SRB assay. The class given is functional, cell-based. The note with it: PC-3, 72 h. Summed up:
as §1

Turning to `COc1ccc([C@@]23Oc4cc5c(c(OC)c4[C@]2(O)[C@H](O)[C@H](C(N)=O)[C@H]3c2ccccc2)[C@@H]2OC[C@H]([C@H](O)CO)O[C@@H]2O5)cc1`, the IC50 with HT-29 and in the test with PC-3 was above 10 µM each time.
In the case of `COc1ccc([C@@]23Oc4cc5c(c(OC)c4[C@]2(O)[C@H](O)[C@H](C(N)=O)[C@H]3c2ccccc2)[C@H]2OC[C@H]([C@@H](O)CO)O[C@H]2O5)cc1`, the IC50 in the test with HT-29 and in the test with PC-3 was above 10 µM each time.
On to `COc1ccc([C@@]23Oc4cc5c(c(OC)c4[C@]2(O)[C@H](O)[C@H](C(N)=O)[C@H]3c2ccccc2)[C@@H]2OC[C@H]([C@@H](O)CO)O[C@@H]2O5)cc1`, for which the IC50 in the test on HT-29 and with PC-3 was above 10 µM each time.
As for `COc1ccc([C@@]23Oc4cc(O[C@@H]5O[C@@H]([C@@H](O)CO)COC5O)cc(OC)c4[C@]2(O)[C@H](O)[C@H](C(N)=O)[C@H]3c2ccccc2)cc1` (mixture of isomers), the 50% inhibitory concentration (IC50) in the test with HT-29 and with PC-3 was 2.3 µM each time.
With `COc1ccc([C@@]23Oc4cc5c(c(OC)c4[C@]2(O)[C@H](O)[C@H](C(N)=O)[C@H]3c2ccccc2)[C@H]2OC[C@H]([C@H](O)CO)O[C@H]2O5)cc1`, the IC50 in the test with HT-29 and with PC-3 was above 10 µM in each case.
